Laboratory results published in ChEMBL document CHEMBL1130321, “Synthesis and in vitro activity of 3 beta-substituted-3 alpha-hydroxypregnan-20-ones: allosteric modulators of the GABAA receptor” (J Med Chem, 1997).

Experiments:
[1] = target: GABA-A receptor; anion channel; assay: Ability to allosterically modulate the binding of [35S]TBPS to gamma-aminobutyric-acid A receptor in rat brain cortical P2 membranes.; assay type: cell membranes, Membrane
In short: (§1)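 Rat cortical P2 membranes washed in 200 mM NaCl/50 mM Na-K phosphate pH 7.4. Incubated with 2 nM [35S]TBPS, 5 µM GABA and compound at nine concentrations from 1 nM to 10 µM final (DMSO 0.5% final), 90 min at room temperature. Nonspecific binding was defined with 2 µM unlabeled TBPS. Read-out was filtration and scintillation counting. IC50 and Imax came from partial or full inhibition fits chosen by F-test. Values are mean ± SEM of 3-9 experiments.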

[2] = species: Rattus norvegicus; assay: Percent of maximal extent of inhibition was calculated by fitting [35S]TBPS inhibition data to a sigmoid function (rat brain cortical P2 membranes).; assay type: functional; in short: as §1
[3] = target: T1, GABA-A receptor; alpha-1/beta-2/gamma-2 (Homo sapiens, UniProt P14867+P18507+P47870); assay: Potentiation of GABA-activated currents in Xenopus oocytes expressing cloned human alpha-1-beta-2-gamma-2L subunits of GABA-A receptor; assay type: functional, cell-based, Oocyte
T1 sequence (P14867 whole entry): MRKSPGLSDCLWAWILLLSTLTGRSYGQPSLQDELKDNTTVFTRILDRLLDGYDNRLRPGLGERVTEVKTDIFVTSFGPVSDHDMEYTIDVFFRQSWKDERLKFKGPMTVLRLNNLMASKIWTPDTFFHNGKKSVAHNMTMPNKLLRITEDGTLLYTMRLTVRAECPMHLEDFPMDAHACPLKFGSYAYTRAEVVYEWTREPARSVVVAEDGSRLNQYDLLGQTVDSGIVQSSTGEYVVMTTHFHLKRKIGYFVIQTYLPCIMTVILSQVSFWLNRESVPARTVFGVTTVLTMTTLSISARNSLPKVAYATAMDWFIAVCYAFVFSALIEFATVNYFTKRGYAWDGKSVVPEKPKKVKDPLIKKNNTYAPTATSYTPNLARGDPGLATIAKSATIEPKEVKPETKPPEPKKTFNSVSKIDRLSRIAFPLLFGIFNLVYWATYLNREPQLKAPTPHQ
T1 sequence (P47870 whole entry): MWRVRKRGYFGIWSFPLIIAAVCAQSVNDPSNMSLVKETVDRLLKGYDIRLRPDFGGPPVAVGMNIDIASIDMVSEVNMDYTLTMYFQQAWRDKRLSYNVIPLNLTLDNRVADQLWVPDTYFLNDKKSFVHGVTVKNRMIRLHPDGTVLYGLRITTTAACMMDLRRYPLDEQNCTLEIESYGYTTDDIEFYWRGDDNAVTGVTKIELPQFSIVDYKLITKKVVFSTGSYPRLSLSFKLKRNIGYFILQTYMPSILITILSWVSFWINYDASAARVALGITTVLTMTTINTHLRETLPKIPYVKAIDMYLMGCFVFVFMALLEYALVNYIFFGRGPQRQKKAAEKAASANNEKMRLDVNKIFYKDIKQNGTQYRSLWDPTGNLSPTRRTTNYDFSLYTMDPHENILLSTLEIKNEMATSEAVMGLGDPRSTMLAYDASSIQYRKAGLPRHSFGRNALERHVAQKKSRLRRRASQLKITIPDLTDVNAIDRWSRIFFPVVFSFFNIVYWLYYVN
T1 sequence (P18507 whole entry): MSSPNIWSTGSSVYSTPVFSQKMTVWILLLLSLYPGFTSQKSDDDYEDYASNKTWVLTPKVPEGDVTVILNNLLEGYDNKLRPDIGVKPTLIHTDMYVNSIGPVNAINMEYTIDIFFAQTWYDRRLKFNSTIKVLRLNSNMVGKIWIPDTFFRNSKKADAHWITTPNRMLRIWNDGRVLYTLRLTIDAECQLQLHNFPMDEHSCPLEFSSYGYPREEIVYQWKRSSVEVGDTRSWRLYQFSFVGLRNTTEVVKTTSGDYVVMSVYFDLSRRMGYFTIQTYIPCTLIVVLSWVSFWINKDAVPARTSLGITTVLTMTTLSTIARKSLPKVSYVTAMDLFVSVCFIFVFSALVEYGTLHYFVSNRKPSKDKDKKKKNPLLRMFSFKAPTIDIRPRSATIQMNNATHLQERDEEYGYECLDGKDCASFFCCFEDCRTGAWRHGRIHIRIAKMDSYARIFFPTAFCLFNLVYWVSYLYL
In short: (§2)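 Xenopus oocytes were injected with human α1, β2 and γ2L cRNAs at 1:1:1, ~1 ng each. Two-electrode voltage clamp was done in frog Ringer (HEPES 5 mM, pH 7.4). Currents were scaled to the maximum elicited by 3 mM GABA. Steroid was applied in increasing concentrations to a fixed GABA response of ~0.05 fractional current, with DMSO 0.3% final. Data were fitted to a four-parameter logistic and given as mean ± SEM.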

[4] = target: T2, GABA-A receptor; alpha-1/beta-2/gamma-2 (Homo sapiens) (UniProt P14867+P47870+P18507); assay: Efficacy as fractional response (FR) relative to GABA maximal current elicited in Xenopus oocytes; assay type: functional, cell-based; conditions: Oocyte; in short: as §2
[5] = target: T2, GABA-A receptor; alpha-1/beta-2/gamma-2 (Homo sapiens); assay: Hill value, slope calculated from GABA-current potentiation in Xenopus oocytes; assay type: functional, cell-based; conditions: Oocyte
In short: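 Xenopus oocytes injected 1:1:1 with human α1, β2, γ2L cRNAs (~1 ng each per cell); two-electrode voltage clamp in frog Ringer (NaCl 115, KCl 2, CaCl2 1.8, HEPES 5 mM, pH 7.4). Steroid DMSO stocks diluted […] (DMSO 0.3% final). Increasing steroid applied on a GABA response set to ~5% of the 3 mM GABA maximum. Data fit to a four-parameter logistic; mean ± SEM.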

| SMILES | IC50 [1] [nM] | Imax [2] [%] | EC50 [3] [nM] | Efficacy [4] | Hill coefficient [5] |
| --- | --- | --- | --- | --- | --- |
| CC(=O)[C@H]1CC[C@H]2[C@@H]3CC[C@H]4C[C@@](O)(CI)CC[C@]4(C)[C@H]3CC[C@]12C | 702 | 50 |  |  |  |
| COC[C@@]1(O)CC[C@@]2(C)[C@H](CC[C@@H]3[C@@H]2CC[C@]2(C)[C@@H](C(C)=O)CC[C@@H]32)C1 | 40 | 103 |  |  |  |
| CC(=O)[C@H]1CC[C@H]2[C@@H]3CC[C@@H]4C[C@@](O)(CCl)CC[C@]4(C)[C@H]3CC[C@]12C | 243 | 103 |  |  |  |
| CC[C@@]1(O)CC[C@@]2(C)[C@H](CC[C@@H]3[C@@H]2CC[C@]2(C)[C@@H](C(C)=O)CC[C@@H]32)C1 | 135 | 95 |  |  |  |
| CC(=O)[C@H]1CC[C@H]2[C@@H]3CC[C@H]4C[C@@](O)(CN=[N+]=[N-])CC[C@]4(C)[C@H]3CC[C@]12C | 27 | 99 | 150 | 0.8 |  |
| CC(=O)[C@H]1CC[C@H]2[C@@H]3CC[C@H]4C[C@@](O)(CC#N)CC[C@]4(C)[C@H]3CC[C@]12C | 614 | 38 |  |  | 1 |
| C=C=CC[C@@]1(O)CC[C@@]2(C)[C@@H](CC[C@@H]3[C@@H]2CC[C@]2(C)[C@@H](C(C)=O)CC[C@@H]32)C1 | 365 | 57 |  |  |  |
| C#C[C@@]1(O)CC[C@@]2(C)[C@H](CC[C@@H]3[C@@H]2CC[C@]2(C)[C@@H](C(C)=O)CC[C@@H]32)C1 |  | 101 |  |  |  |
| CC(=O)[C@H]1CC[C@H]2[C@@H]3CC[C@H]4C[C@@](O)(CCl)CC[C@]4(C)[C@H]3CC[C@]12C | 71 | 33 |  |  |  |
| C=C[C@@]1(O)CC[C@@]2(C)[C@H](CC[C@@H]3[C@@H]2CC[C@]2(C)[C@@H](C(C)=O)CC[C@@H]32)C1 | 43 | 103 |  |  |  |
| C=C[C@@]1(O)CC[C@@]2(C)[C@@H](CC[C@@H]3[C@@H]2CC[C@]2(C)[C@@H](C(C)=O)CC[C@@H]32)C1 | 120 | 94 |  |  |  |
| CN1C(=O)CN=C(c2ccccc2)c2cc(Cl)ccc21 |  | 49 |  |  |  |
| C#CC[C@@]1(O)CC[C@@]2(C)[C@@H](CC[C@@H]3[C@@H]2CC[C@]2(C)[C@@H](C(C)=O)CC[C@@H]32)C1 | 50 | 43 |  |  |  |
| CC(=O)[C@H]1CC[C@H]2[C@@H]3CC[C@H]4C[C@@](O)(CN(C)C)CC[C@]4(C)[C@H]3CC[C@]12C | > 10000 | 0 | > 50000 |  |  |
| C#CC[C@@]1(O)CC[C@@]2(C)[C@H](CC[C@@H]3[C@@H]2CC[C@]2(C)[C@@H](C(C)=O)CC[C@@H]32)C1 | 214 | 101 |  |  |  |
| CC[C@@]1(O)CC[C@@]2(C)[C@@H](CC[C@@H]3[C@@H]2CC[C@]2(C)[C@@H](C(C)=O)CC[C@@H]32)C1 | 257 | 69 |  |  |  |
| COC[C@@]1(O)CC[C@@]2(C)[C@@H](CC[C@@H]3[C@@H]2CC[C@]2(C)[C@@H](C(C)=O)CC[C@@H]32)C1 | 76 | 104 |  |  |  |

| SMILES | IC50 [1] [nM] | Imax [2] [%] | EC50 [3] [nM] | Efficacy [4] | Hill coefficient [5] |
| --- | --- | --- | --- | --- | --- |
| C#C[C@@]1(O)CC[C@@]2(C)[C@@H](CC[C@@H]3[C@@H]2CC[C@]2(C)[C@@H](C(C)=O)CC[C@@H]32)C1 | 64 | 93 |  |  |  |
| CC(=O)[C@H]1CC[C@H]2[C@@H]3CC[C@H]4C[C@@](O)(C(F)(F)F)CC[C@]4(C)[C@H]3CC[C@]12C | 266 | 44 | 390 | 0.3 |  |
| CC(=O)[C@H]1CC[C@H]2[C@@H]3CC[C@H]4C[C@@](O)(CBr)CC[C@]4(C)[C@H]3CC[C@]12C | 224 | 44 |  |  |  |
| C=CCC[C@@]1(O)CC[C@@]2(C)[C@@H](CC[C@@H]3[C@@H]2CC[C@]2(C)[C@@H](C(C)=O)CC[C@@H]32)C1 | 325 | 59 |  |  |  |
| CC(=O)[C@H]1CC[C@H]2[C@@H]3CC[C@H]4C[C@@](O)(CO)CC[C@]4(C)[C@H]3CC[C@]12C | 2130 | 101 | ~20000 |  |  |
| CCCC(C)C1(CC)C(=O)NC(=O)NC1=O (configuration not stated) |  | 100 |  |  | 1 |
| CC(=O)[C@H]1CC[C@H]2[C@@H]3CC[C@H]4C[C@@](O)(CC(N)=O)CC[C@]4(C)[C@H]3CC[C@]12C | > 10000 | 28 |  |  |  |
| CCCOC[C@@]1(O)CC[C@@]2(C)[C@@H](CC[C@@H]3[C@@H]2CC[C@]2(C)[C@@H](C(C)=O)CC[C@@H]32)C1 | 655 | 94 |  |  |  |
| CC(=O)[C@H]1CC[C@H]2[C@@H]3CC[C@H]4C[C@](C)(O)CC[C@]4(C)[C@H]3CC[C@]12C [GANAXOLONE] | 80 | 94 | 260 | 0.8 |  |
| CCOC[C@@]1(O)CC[C@@]2(C)[C@@H](CC[C@@H]3[C@@H]2CC[C@]2(C)[C@@H](C(C)=O)CC[C@@H]32)C1 | 230 | 104 |  |  |  |
| CCC[C@@]1(O)CC[C@@]2(C)[C@@H](CC[C@@H]3[C@@H]2CC[C@]2(C)[C@@H](C(C)=O)CC[C@@H]32)C1 | 173 | 42 |  |  |  |
| C=CC[C@@]1(O)CC[C@@]2(C)[C@@H](CC[C@@H]3[C@@H]2CC[C@]2(C)[C@@H](C(C)=O)CC[C@@H]32)C1 | 231 | 59 |  |  |  |
| CC(=O)[C@H]1CC[C@H]2[C@@H]3CC[C@H]4C[C@H](O)CC[C@]4(C)[C@H]3CC[C@]12C [BREXANOLONE] | 51 | 95 | 160 | 0.91 |  |
| CC(=O)[C@H]1CC[C@H]2[C@@H]3CC[C@H]4C[C@@](O)(CF)CC[C@]4(C)[C@H]3CC[C@]12C | 228 | 79 |  |  |  |
| CC(=O)[C@H]1CC[C@H]2[C@@H]3CC[C@H]4C[C@@](O)(COCc5ccccc5)CC[C@]4(C)[C@H]3CC[C@]12C | 376 | 57 |  |  | 1.6 |
| CC(C)(C)OC(=O)c1ncn2c1C1CCCN1C(=O)c1c(Br)cccc1-2 (configuration not stated) | 6.1 | 27 |  |  |  |
| CC(=O)[C@H]1CC[C@H]2[C@@H]3CC[C@@H]4C[C@](C)(O)CC[C@]4(C)[C@H]3CC[C@]12C |  | 104 |  |  |  |
